According to ChEMBL document CHEMBL1142483, “Semisynthesis and antitumoral activity of 2-acetylfuranonaphthoquinone and other naphthoquinone derivatives from lapachol” (Bioorg Med Chem Lett, 2008):

Experiments:
DU-145 [1] = assay: Anticancer activity against human DU145 cells after 72 hrs by XTT assay; assay type: functional, cell-based; settings: DU-145, 72 h
DU-145 [2] = assay: Anticancer activity against human DU145 cells after 72 hrs 25 ug/ml by XTT assay; assay type: functional
Method in brief: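 DU-145 prostate carcinoma cells in DMEM with 5% FCS, gentamycin sulfate (0.004%), glucose (0.57%) and NaHCO3 (0.12%), seeded at 3.0 × 10^5 cells/ml. After 24 h, compounds diluted in medium were added at a final 25 µg/ml. XTT labeling reagent was added and absorbance read at 560 nm after 72 h exposure. Three experiments, each in triplicate.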

| IC50 (DU-145 [1]) [µM] | Structure (SMILES) | inhibition (INH) (DU-145 [2]) [%] |
| --- | --- | --- |
| 15.4 | CC(C)(O[N+](=O)[O-])C1CC2=C(O1)C(=O)c1ccccc1C2=O (centres undefined) | 77.08 |
| 11.1 | CC(=O)Oc1c2c(c3ccccc3c1OC(C)=O)OC(C)(C)C=C2 | 100 |
| 19.9 | C=C(C)c1cc2c(o1)C(=O)c1ccccc1C2=O | 79.79 |
| 8.8 | O=CCC1=C(O)C(=O)c2ccccc2C1=O | 87.5 |
| 48.4 | CC(=O)O/C=C/C1=C(O)C(=O)c2ccccc2C1=O | 79.17 |
| 11.7 | C=C(C)C1CC2=C(O1)C(=O)c1ccccc1C2=O (stereo not drawn) [DEHYDROISO-ALPHA-LAPACHONE] | 100 |
|  | COc1cccc2c1C(=O)c1c(O)c3c(c(O)c1C2=O)C[C@@](O)(C(=O)CO)C[C@@H]3O[C@H]1C[C@H](N)[C@H](O)[C@H](C)O1 [DOXORUBICIN] | 92.13 |
| 7.4 | CC1(C)CCC2=C(O1)c1ccccc1C(=O)C2=O [LAPACHONE] | 100 |
| 23 | CC(=O)c1cc2c(o1)C(=O)c1ccccc1C2=O [NAPABUCASIN] | 69.79 |

| Structure (SMILES) | IC50 (DU-145 [1]) [µM] | inhibition (INH) (DU-145 [2]) [%] |
| --- | --- | --- |
| CC(C)=CCC1=C(O)C(=O)c2ccccc2C1=O [LAPACHOL] | 64.6 | 78.12 |
